In the library only some 2.1% were active in any assay of this set; here they are far more common.
FN deposition inh: fibronectin deposition inhibition | AH1F fibroblasts, Alexa488-fibronectin deposition fluorescence, overnight | inhibition, % at 12.6 µM | 0.086% of 350,000 active | AID 743247;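 active = mean inhibition across replicates of 30% or more, regardless of how many single replicates reach that level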;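 note: positive control wells lacked labelled fibronectin entirely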
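Material: AH1F fibroblast monolayer depositing Alexa488-labelled fibronectin into matrix | Input: 10000 AH1F cells/well | Medium: DMEM plus 2% serum, read in PBS | Reagent: Alexa488-fibronectin, 24 nM final in well | Compound dosing: One dose per compound, pinned | Schedule: 1 h adhesion, overnight exposure | Measured by: Fluorescence at 485 nm excitation, 525 nm emission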
FGF22 binding: shifts melting point of recombinant human FGF22; activity (Tm shift, normalised), % at 9.99 µM; 1.5% of 340,000 active; Q9HCT0; recombinant FGF22 thermal shift, SYPRO orange fluorescence; percent of sucrose octasulfate shift, DMSO zero;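 active = mean Tm shift, scaled 0 neutral to 100 positive control, at about 1.3% or above, every replicate too, limit read from the data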
ARNT TACC3 PPI: disrupts binding between human ARNT and TACC3. Q9Y6A5. AlphaScreen His-ARNT PAS-B/GST-TACC3 binding, luminescence; TACC3 fragment carries E629A point mutation. inhibition, % at 9.99 µM. 0.66% of 390,000 active;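 active = mean inhibition of replicates at least 50% and at least half of replicates each reaching 50%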;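 note: 0% = complete ARNT plus TACC3 wells and 100% = ARNT alone without TACC3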
MLL AF4-AF9 inh: MLL-AF4/AF9 protein interaction inhibition; AlphaScreen, biotin-AF4 peptide binding to FLAG-AF9; inhibition, % at 10 µM; 0.47% of 350,000 active;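 active = every replicate reaching a set inhibition limit, whatever the replicate mean, cut at about 25% in these data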;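 note: 0% = plate neutral control median and 100% = total signal loss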
ERp5 inh: ERp5 (human) disulfide isomerase inhibition | inhibition, % at 9.99 µM | Q15084 | 0.05% of 350,000 active | ERp5 insulin aggregation, absorbance 650 nm, 90 min | AID 651711;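 active = mean replicate inhibition above about 25%, with every replicate also reaching it, limit read from the data, passing the limit was not always enough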
PDI inh: inhibitors of human protein disulfide isomerase; PDI insulin aggregation turbidity, A650, 90 min; P07237; 0.052% of 350,000 active; AID 588391; inhibition, % at 10 µM;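 active = mean inhibition across replicates of 30% or more, whatever share of single replicates reach that level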
Target sequence (P07237 whole entry, looked up): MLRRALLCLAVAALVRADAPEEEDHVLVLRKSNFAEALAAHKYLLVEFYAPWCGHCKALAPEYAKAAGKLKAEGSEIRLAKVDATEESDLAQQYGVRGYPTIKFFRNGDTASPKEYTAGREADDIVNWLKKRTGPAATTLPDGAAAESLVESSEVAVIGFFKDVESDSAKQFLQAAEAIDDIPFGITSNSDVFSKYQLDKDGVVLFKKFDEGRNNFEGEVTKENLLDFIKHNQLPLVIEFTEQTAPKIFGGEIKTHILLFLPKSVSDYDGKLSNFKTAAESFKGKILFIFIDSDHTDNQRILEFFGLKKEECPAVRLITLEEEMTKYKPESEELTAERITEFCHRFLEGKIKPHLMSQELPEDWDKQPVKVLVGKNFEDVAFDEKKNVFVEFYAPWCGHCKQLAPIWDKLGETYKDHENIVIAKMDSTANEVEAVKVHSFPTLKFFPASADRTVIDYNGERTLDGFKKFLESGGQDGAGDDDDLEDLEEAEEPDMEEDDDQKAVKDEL
Starred values were filed as active, the others as inactive; / = no result given.

SMILES	FN deposition inh	FGF22 binding	ARNT TACC3 PPI	MLL AF4-AF9 inh	ERp5 inh	PDI inh
O=C(C[C@@H]1C=C[C@H](NC(=O)NC2CCCCC2)[C@@H](CO)O1)NCc1ccccc1	/	0	-6	0	-2	/
C[C@@H]1CN([C@@H](C)CO)C(=O)c2ccccc2-c2ccccc2CO[C@@H]1CN(C)C(=O)c1ccccc1	-6	0	-1	-3	2	/
C[C@@H]1CCCCO[C@H](CN(C)Cc2ccccc2)[C@@H](C)CN([C@@H](C)CO)C(=O)c2cc(NC(=O)C3CCCCC3)ccc2O1	/	0	18	15	-1	/
NCC1C2CCC(O2)C1CO (stereo not given)	10	45*	/	-63	10	1
NC(=O)C[N+]1(CC#CC(O)(c2ccccc2)c2ccccc2)CCCC1	0	4.0*	-6	-18	1	-8
Cc1nc(Cc2nnc(SCC(=O)N3CC(=O)Nc4ccccc43)o2)cs1	11	0	/	1	2	9
COc1cccc(S(=O)(=O)Nc2ccc3c(c2)[C@@H]2C[C@H](CC(=O)NCc4cccc(F)c4)O[C@H](CO)[C@@H]2O3)c1	7	0	11	3	3	/
C=CC(=O)Nc1ccc(N(C)c2ccnc(Nc3ccc(N4CCN(C)CC4)cc3)n2)cc1	14	0	11	60*	6	7
CC(=O)Nc1ccc(NC2=C/C(=N/S(=O)(=O)c3cccs3)c3ccccc3C2=O)cc1	/	1	24	5	-4	0
COc1ccc(S(=O)(=O)N(CC(=O)NCc2ccco2)c2ccccc2)cc1	-4	/	2	/	/	8
CC(C)c1ccc(/C=C(\NC(=O)c2ccccc2)C(=O)NCCCn2ccnc2)cc1	2	0	/	16	0	-4
CCN(CC)c1ccc(N=Nc2ncn[nH]2)cc1	9	0	70*	3	-3	2
O=C(NCCO)c1ccc(-c2cnc3cccnn23)cc1	/	0	/	-6	3	-7
O=S(=O)(Nc1ccccc1)c1ccc2c(c1)CCO2	2	0	2	48*	3	-3
CCCNC(=O)N1CCC2(CC1)CN(Cc1cccc(F)c1)[C@H](CO)c1[nH]c3cc(OC)ccc3c12	/	0	/	0	-2	/
CC(=O)Nc1ccc(C(=O)NNC(=O)c2cccs2)cc1	10	44*	-2	-1	1	-6
CC(=O)N1CCn2c3c(c4cc(C)ccc42)CCCC31 (stereo not given)	-8	43*	8	6	-9	7
COc1cccc(CNC(=O)C[C@@H]2C=C[C@H](NC(=O)C3CCC3)[C@H](CO)O2)c1	/	0	0	0	7	/
CN(C)Cc1cc(C(C)(C)c2ccccc2)ccc1O	-2	43*	6	8	3	-3
CC(C)NC(=O)Nc1ccc2c(c1)C(=O)N([C@@H](C)CO)C[C@@H](C)[C@H](CN(C)S(=O)(=O)c1cccs1)O2	1	/	/	/	/	/
O=C(Nc1ccc([N+](=O)[O-])cc1)c1cccc(S(=O)(=O)Nc2cccnc2)c1	0	0	-6	3	0	-2
C=CCNc1ncnc2c1ncn2[C@H]1CN(Cc2cccc3ccccc23)C[C@@H](CO)O1	10	0	/	0	-5	39*
Cc1cc(OC(=O)c2ccc(Cl)cc2Cl)c([N+](=O)[O-])c(=O)[nH]1	-4	0	-4	37*	-2	-2
O=C1COc2ccc(-c3n[nH]c(=O)c4ccccc34)cc2N1	12	43*	-3	-2	-5	-4
CCCNC(=O)N1[C@H](CN(C)C(C)=O)[C@H](c2ccc(C3=CCCC3)cc2)[C@@H]1CO	-1	0	7	0	-6	/
Fc1ccc(-c2nc3c(-c4ccc(F)cc4)cnn3cc2CCN2CCOCC2)cc1	-3	43*	4	3	2	-3
COCCCN(C(=O)c1ccc2ccccc2n1)c1c(N)n(Cc2ccccc2)c(=O)[nH]c1=O	37*	0	-2	-1	0	8
CO[C@H]1CN(C)C(=O)c2cc(NC(=O)Nc3cccc(Cl)c3)ccc2OC[C@H](C)N(C)C[C@@H]1C	10	0	-2	6	-1	/
CN(C)C(/C=C/Nc1ccc(Br)cc1)=C(C#N)C#N	8	43*	-4	-1	-6	4

Screening data deposited in PubChem BioAssay by Broad Institute.
